The source of these data is ChEMBL document CHEMBL1125203, “The synthesis and antiviral activity of some 4'-thio-2'-deoxy nucleoside analogues” (J Med Chem, 1991).

Molecules are shown by their SMILES. Values after ≈ are worked out from the molar mass of the structure shown.

Data set [1] has as its system MT4. In words: Minimum inhibitory concentration required to reduce cytopathogenicity of human immunodeficiency virus-1 (HIV-1) in MT-4 cells by 50%; No activity below ID50 observed. In kind it is functional, cell-based.
Data set [2] deals with MRC5. In words: Minimum inhibitory concentration required to reduce cytopathogenicity of Herpes Virus-1 (HSV-1) in MRC -5 cells by 50%. In kind it is functional. Particulars: Homo sapiens. The gist of the method: (§1)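 Plaque reduction: confluent monolayers (HSV-2 in Vero, HSV-1 in MRC-5) infected and overlaid with nutrient agarose holding doubling drug dilutions. Plaques counted after 5 days as % of control, plotted against log concentration, and IC50 read from the plot.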

The nature of data set [3]: Maximum plasma level was measured in mice. The conditions noted are these: mouse, read-out: Max plasma level. The class given is ADME, organism-based.
In data set [4] the test system is MRC5. In words: Minimum inhibitory concentration required to reduce cytopathogenicity of cytomegalovirus (CMV) in MRC-5 cells by 50%. The class given is functional. The conditions noted are these: Homo sapiens. The gist of the method: (§2)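 MRC-5 monolayers in 24-well panels, infected after 24 h and overlaid with 0.5% indubiose A37 medium containing drug at 10 and 100 µM. After 5 days, giant cells (plaques) stained with methylene blue and examined microscopically.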
(In general: Protection from cytopathic effect is a common read-out in antiviral testing.)

Data set [5] is described as follows: Half life was measured in mice. The conditions noted are these: mouse, in vivo. The class given is ADME, organism-based.
Data set [6] concerns Vero. In words: Minimum inhibitory concentration required to reduce cytopathogenicity of Herpes Virus-2 (HSV-2) in vero cells by 50%. The class given is functional. The conditions noted are these: Chlorocebus sabaeus. The gist of the method:
as §1

Data set [7] deals with Vero. In words: Inhibitory dose required to reduce the viability of vero cells by 50%. In kind it is functional, Chlorocebus sabaeus.
Data set [8] has as its system MT4. In words: Inhibitory dose required to reduce the viability of MT-4 cells by 50%. In kind it is functional, Homo sapiens. The gist of the method:
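Mock-infected MT-4 cells on the same plate as the HIV test, drug at 100, 10, 1 and 0.1 µM, triplicate wells. Growth inhibition assessed after 5 days by MTT uptake into viable cells, acidified propan-2-ol extraction and spectrophotometric reading.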

Data set [9] deals with Mus musculus. In words: Toxicity of compound was measured after ip administration to mice. The class given is organism-based. The conditions noted are these: in vivo.
Data set [10] relates to MRC5. In words: Minimum inhibitory concentration required to reduce cytopathogenicity of Varicella Zoster Virus (VZV) in MRC-5 cells by 50%. The class given is functional. Particulars: Homo sapiens.
The subject of data set [11] is MRC5. In words: Minimum inhibitory concentration required to reduce cytopathogenicity of Cytomegalovirus Virus (CMV) in MRC-5 cells by 50%. In kind it is functional. Particulars: Homo sapiens. The method, boiled down:
as §2

Consider `Cc1cn([C@H]2C[C@H](O)[C@@H](CO)S2)c(=O)[nH]c1=O` [4'-THIOTHYMIDINE], for which the MIC50 result in data set [1] is “No activity”; in data set [2], 0.37 µM (≈ 0.0956 µg/mL); in data set [4], 0.98 µM (≈ 0.253 µg/mL); in data set [6], 2.3 µM (≈ 0.594 µg/mL); in data set [10], 10 µM (≈ 2.58 µg/mL). The Cmax in data set [3] is > 35 µM. Moreover, the half-life (in general, the time needed for the level to fall by half in the phase considered) in data set [5] was 1 h. The figures for the ID50 in data set [7] and in data set [8] were 7.1 µM and 1 µM, respectively. In addition, the Toxicity in data set [9] was > 40 mg/kg.
For `O=c1[nH]c(=O)n([C@@H]2C[C@H](O)[C@@H](CO)S2)cc1/C=C/Br`, the MIC50 in [2] and in data set [6] was > 500 µM each time. In addition, in [8], the ID50 is > 500 µM.
For the compound `O=c1[nH]c(=O)n([C@H]2C[C@H](O)[C@@H](CO)O2)cc1/C=C/Br` [BRIVUDINE], the MIC50 in [2] was 0.03 µM (≈ 0.00999 µg/mL); in [11] it was > 100 µM; in [6], 12 µM (≈ 4 µg/mL); in [10], 0.02 µM (≈ 0.00666 µg/mL). In addition, in data set [7], the ID50 is > 500 µM.
Regarding `O=c1[nH]c(=O)n([C@H]2C[C@H](O)[C@@H](CO)S2)cc1/C=C/Br`, the MIC50 entry in [1] is “No activity”; in data set [2] it was 0.6 µM (≈ 0.21 µg/mL); in data set [6], 10 µM (≈ 3.49 µg/mL); in [10], 0.08 µM (≈ 0.0279 µg/mL). Besides, the Cmax in data set [3] is > 50 µM. For the same compound, the half-life in data set [5] is 2 h. For the same compound, the ID50 in data set [7] and in [8] was > 500 µM throughout. Besides, in [9], the Toxicity is > 40 mg/kg.
`Cc1cn([C@@H]2C[C@H](O)[C@@H](CO)S2)c(=O)[nH]c1=O`: the MIC50 in data set [2] and in [6] was > 100 µM in each case. For the same compound, the ID50 in [7] and in data set [8] was > 100 µM in each case.
Regarding `Cc1cn(C2CC(N=[N+]=[N-])C(CO)S2)c(=O)[nH]c1=O` (stereo not given), the MIC50 entry in data set [1] is “No activity”; in data set [2], > 100 µM; in data set [6], > 100 µM. Moreover, the ID50 in data set [7] and in data set [8] was > 100 µM each time.
For the compound `Nc1nc2c(ncn2COCCO)c(=O)[nH]1` [ACYCLOVIR], the results for the MIC50 in data set [2], in [11] and in data set [6] were 1.3 µM (≈ 0.293 µg/mL), 100 µM (≈ 22.5 µg/mL) and 1.8 µM (≈ 0.405 µg/mL), respectively. The ID50 in data set [7] was > 500 µM.
